Assay outcomes deposited in PubChem by Broad Institute.
Cneo AK release: Cryptococcus neoformans lysis via adenylate kinase release; AID 651654; C. neoformans lysis, adenylate kinase release luminescence, 4 h; normalised: neutral wells 0, clomiphene wells 100; 360,000 compounds, 0.2% hits; lysis activity, % at 15 µM;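 active = mean lysis activity across replicates of at least 80%, whatever share of replicates individually reach that level; inactive = mean lysis activity below 80%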
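Material: C. neoformans cells | Amount: Yeast cell density of 5 × 10^6 cells/mL | Medium: Fresh YPD growth medium | Dosing: Single dose | Times: Static 4 h at 37 °C with compound, 1 h detection | Detection: AK luminescence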
Statin myotox sup: protects C2C12 myotubes from simvastatin toxicity | 330,000 compounds, 0.78% hits | ATP luminescence, 48 h; scaled: DMSO 0, geranylgeraniol control 100 | rescue of ATP level, % at 7.49 µM;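 active = mean ATP rescue above about 67%, or every replicate alone reaching that limit, limit read from the data, passing the limit was not always enough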;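 also: myotubes were challenged with 10 µM simvastatin during compound exposure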
S100A4 inh HTS: blocks human S100A4 binding to myosin IIA peptide. inhibition, % at 10.7 µM. AID 652163. S100A4/TAMRA-MyoIIA peptide fluorescence polarization. P26447. 360,000 compounds, 0.14% hits;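 active = mean inhibition of at least 70% across replicates, with every replicate also reaching that level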
Target sequence (P26447 whole entry, looked up): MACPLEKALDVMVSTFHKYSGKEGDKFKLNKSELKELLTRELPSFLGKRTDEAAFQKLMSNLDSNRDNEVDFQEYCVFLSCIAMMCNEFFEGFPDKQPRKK
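Material: human S100A4 monomer with TAMRA-labelled myosin IIA peptide; buffer or medium: HEPES pH 7.2 with CaCl2, KCl, NaCl, DTT, Triton; compound dosing: one concentration per compound; schedule: 5 min incubation before reading; benchmarks: neutral control DMSO, positive control TFP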
PGC1a acetyl inh: modulators of PGC1a acetylation | 350,000 compounds, 0.17% hits | inhibition, % at 15.6 µM | U2OS PGC1a acetylation, AlphaScreen anti-acetyl-lysine; with virally co-expressed GCN5 acetyltransferase;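 active = every replicate shows inhibition of at least 40%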
rRNA inh HTS: inhibitors of bacterial rRNA selective over humanized ribosomes | E. coli WT GFP vs humanized-ribosome RFP mutants, fluorescence, 24 h; active compounds read low; DMSO median 0, no signal -100 | GFP signal change (wild-type ribosome), % (no concentration beside the values) | 350,000 compounds, 1.6% hits | AID 720706;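 active = significant combined selectivity score with lowered wild-type GFP, culture density cut under 30%, mutant RFP and density less affected; inactive = any of these conditions unmet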
SIRT5 block: inhibitors of human sirtuin-5 desuccinylase | inhibition, % at 15 µM | Q9NXA8 | 330,000 compounds, 1.1% hits | Purified SirT5, succinyl-peptide AMC, trypsin-coupled fluorescence; in the data active = inhibition above about 15%
Target sequence (Q9NXA8 whole entry, looked up): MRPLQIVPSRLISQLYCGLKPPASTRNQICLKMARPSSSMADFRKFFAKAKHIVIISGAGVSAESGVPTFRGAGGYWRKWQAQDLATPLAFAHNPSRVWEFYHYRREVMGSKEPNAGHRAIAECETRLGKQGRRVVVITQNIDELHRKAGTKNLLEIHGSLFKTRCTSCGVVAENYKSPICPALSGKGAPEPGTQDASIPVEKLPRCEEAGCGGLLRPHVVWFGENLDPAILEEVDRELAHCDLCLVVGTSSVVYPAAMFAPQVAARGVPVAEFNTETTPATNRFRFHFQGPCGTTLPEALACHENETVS
Each line names hits and unclear results; the compound was inactive in the other large screens. Rows were chosen to be rich in hits. Some 3% of all compounds tested hit in one or more screens of this group.

COc1ccc(CN(C)C[C@H]2Oc3ccc(NC(=O)C4CC4)cc3C(=O)N([C@H](C)CO)C[C@@H]2C)cc1	none
C[C@H](CO)N1C[C@H](C)[C@H](CN(C)C(=O)c2ccncc2)OCCCC[C@H](C)Oc2ccc(NC(=O)CCCCCC(=O)Nc3ccccc3N)cc2C1=O	none (no result: Statin myotox sup, PGC1a acetyl inh)
C[C@@H]1CN([C@@H](C)CO)C(=O)c2cccc(NS(=O)(=O)c3cccs3)c2O[C@H]1CN(C)S(=O)(=O)c1ccc(Cl)cc1	none
COc1ccccc1-c1ccc(SCc2ccccc2)nn1	rRNA inh HTS -33 (no result: Cneo AK release, Statin myotox sup)
Cc1ccc(S(=O)(=O)N2[C@@H](c3ccc(C(C)(C)C)cc3)C(C(=O)O)=CC[C@H]2c2cccc(Cl)c2)cc1	none (no result: PGC1a acetyl inh)
COc1ccc(C(=O)c2sc(Nc3ccccc3)nc2N)cc1	Statin myotox sup 78.1 (no result: PGC1a acetyl inh)
C=CCOC(=O)[C@@H]1[C@H]2C(=O)O[C@H](c3ccccc3)[C@H](c3ccccc3)N2[C@H](c2ccc(OCCOC(=O)[C@@H]3C[C@@H]4C(=O)N[C@@H](Cc5ccccc5)C(=O)N4[C@@H]3c3ccc(O)cc3)cc2)[C@@]12C(=O)Nc1ccc(I)cc12	SIRT5 block 19 (no result: Statin myotox sup, PGC1a acetyl inh, rRNA inh HTS)
COc1ccc([C@@H]2CC=C(C(=O)O)[C@H](c3ccc(C)cc3)N2S(=O)(=O)c2ccc(C)cc2)cc1OC	none
COc1ccc(S(=O)(=O)Nc2ccc3c(c2)CC(=O)N([C@H](C)CO)C[C@H](C)[C@@H](CN(C)Cc2ccc(Cl)c(Cl)c2)O3)cc1	Statin myotox sup 200.7
Fc1ccccc1CSc1ccc(-c2ccco2)nn1	none (no result: Cneo AK release, Statin myotox sup)
C[C@H](CO)N1C[C@H](C)[C@@H](CN(C)C(=O)C2CCOCC2)Oc2ncc(C3=CCCC3)cc2C1=O	none
C[C@H](CO)N1C[C@H](C)[C@@H](CN(C)Cc2ccc(Oc3ccccc3)cc2)Oc2ccc(NC(=O)C3CC3)cc2C1=O	SIRT5 block 18.1
O=C(c1ccco1)N(Cc1ccco1)c1ccc(O)cc1	Statin myotox sup 118.4 (no result: S100A4 inh HTS, rRNA inh HTS, SIRT5 block)
C=CCN=C(NC#N)SCC(=O)c1cccc(OC)c1	Statin myotox sup 112 (no result: Cneo AK release)
Cc1ccc(C(c2nnnn2Cc2cccs2)N2CCN(Cc3ccc4c(c3)OCO4)CC2)cc1 (centres undefined)	none (no result: Statin myotox sup, S100A4 inh HTS, rRNA inh HTS, SIRT5 block)
Cc1ccc(S(=O)(=O)Nc2cc(C)c(O)c(Sc3n[nH]c(C)n3)c2)cc1	rRNA inh HTS -42.8 (no result: PGC1a acetyl inh)
O=C(C[C@@H]1CC[C@@H]2[C@H](COC[C@H](O)CN2CCC(F)(F)F)O1)N1CCC(Cc2ccccc2)CC1	none
C[C@H](CO)N1C[C@H](C)[C@H](CN(C)Cc2ccccn2)Oc2ncc(-c3ccc(F)cc3)cc2C1=O	none
COc1ccc(CCNS(=O)(=O)c2cccs2)cc1	Statin myotox sup 127.8 (no result: S100A4 inh HTS, rRNA inh HTS, SIRT5 block)
CNCc1cc(Br)c(OCC(=O)Nc2ccccc2OC)c(OC)c1	SIRT5 block 24 (no result: Cneo AK release, Statin myotox sup)
CC(=O)Nc1ccc(/C(N=Nc2ccccc2)=N/N=C(N)N)cc1	rRNA inh HTS -20.1 (no result: Cneo AK release, Statin myotox sup, PGC1a acetyl inh, SIRT5 block)
COCCC(=O)N1CCC(Oc2ccc(C(=O)N3CCCCCC3)cc2)CC1	none
CO[C@@H]1CN(C)C(=O)c2ccc(NC(C)=O)cc2OC[C@@H](C)N(C(=O)C2CCCCC2)C[C@H]1C	none (no result: PGC1a acetyl inh, SIRT5 block)
COc1ccc(CN(C)C[C@@H]2Oc3ccc(NC(=O)C4CC4)cc3C(=O)N([C@H](C)CO)C[C@H]2C)cc1	Cneo AK release 105.6
CCOc1ccc(Nc2nc(NCc3ccco3)nc(N)c2[N+](=O)[O-])cc1	PGC1a acetyl inh 72 (no result: Cneo AK release)
CC(O)CNc1nc2ccccc2n1-c1ncnc2sc3c(c12)CCC3 (centres undefined)	Statin myotox sup 114.0 (no result: S100A4 inh HTS, rRNA inh HTS, SIRT5 block)
O=C(CN1CCN(c2ccc(O)cc2)CC1)Nc1ccccc1C(=O)NCCc1ccccc1	rRNA inh HTS -25
CCOC(=O)c1[nH]ncc1CN1CCCC(C(=O)c2cccc(OC(C)C)c2)C1 (centres undefined)	none (no result: S100A4 inh HTS, rRNA inh HTS, SIRT5 block)
COc1ccc(S(=O)(=O)N2CCOC23CCN(S(C)(=O)=O)CC3)cc1	none (no result: PGC1a acetyl inh)
N#C[C@H]1[C@@H](c2ccc(C#CC3CCCCC3)cc2)[C@H](CO)N1C(=O)c1cccc(F)c1	none
Nc1nonc1C(=Nc1ccccc1)NO	none (no result: Statin myotox sup, S100A4 inh HTS, rRNA inh HTS, SIRT5 block)
CO[C@H]1CC[C@@H]2CCOc3ccc(C#N)cc3C(=O)N(C)CCCC(=O)N(C)C[C@H]1O2	none (no result: Cneo AK release, S100A4 inh HTS, PGC1a acetyl inh, SIRT5 block)
CCOC1=C/C(=C/c2c(N)n3nc(CC(=O)N4CCCC4)sc3nc2=O)C=CC1=O	none
